Results published in ChEMBL document CHEMBL1128666, “Synthesis and antimicrobial and toxicological studies of amino acid and peptide derivatives of kanamycin A and netilmicin” (J Med Chem, 1995).
In brackets after ≈: the same amount, converted by molar mass. Several values for one entry are separate records, joined by “and”; a condition that tells them apart may be missing. Identical values can stand only once.

Experiments:
Acinetobacter baumannii = experiment: Minimum inhibitory concentration (MIC) was measured against Acinetobacter baumanni ATCC 19606.; type: functional
Summary of the method: (§1)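 Strains from ATCC; compounds tested as sulfate salts (stable ≥24 h in water at pH 7.0). MIC taken as highest dilution with no visible bacterial growth, expressed in mg/L of free base.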

Staphylococcus aureus [1] = experiment: microbe, parasite or virus in culture; conditions: ATCC 25923
Escherichia coli [2] = experiment: Minimum inhibitory concentration (MIC) was measured against Escherichia coli ATCC 35218.; type: functional; summary of the method: as §1
Citrobacter freundii = experiment: Minimum inhibitory concentration (MIC) was measured against Citrobacter freundii.; type: functional
Summary of the method: (§2)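 Strains were clinical isolates from the microbiology laboratories of Cliniques Universitaires St-Luc and Hôpital Brugmann, Brussels, and were characterized there. Compounds were tested as sulfate salts, which were stable in distilled water at pH 7.0 for at least 24 h. MIC was the highest dilution giving no visible growth, expressed in mg/L of free base.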

Staphylococcus aureus [3] = experiment: Minimum inhibitory concentration (MIC) was measured against Staphylococcus aureus.; type: functional; summary of the method: as §2
Enterobacter cloacae = experiment: Minimum inhibitory concentration (MIC) was measured against Enterobacter cloacae.; type: functional; summary of the method: as §2
Escherichia coli [4] = experiment: Minimum inhibitory concentration (MIC) was measured against Escherichia coli.; type: functional; summary of the method: as §2
Pseudomonas aeruginosa [5] = experiment: Minimum inhibitory concentration (MIC) was measured against Pseudomonas aeruginosa ATCC 27853.; type: functional
Acinetobacter lwoffii = experiment: microbe, parasite or virus in culture; conditions: ATCC 17986
Enterococcus faecalis = experiment: Minimum inhibitory concentration (MIC) was measured against Enterococcus faecalis ATCC 29212.; type: functional
Escherichia coli [6] = experiment: Minimum inhibitory concentration (MIC) was measured against Escherichia coli ATCC 25922.; type: functional
Pseudomonas aeruginosa [7] = experiment: Minimum inhibitory concentration (MIC) was measured against Pseudomonas aeruginosa.; type: functional; summary of the method: as §2
[8] = target: T1, Phospholipase A1 member A (Rattus norvegicus, UniProt P97535); experiment: IC50 was measured as concentration causing 50% inhibition of lysosomal phospholipase A1 activity.
T1 sequence (P97535 whole entry): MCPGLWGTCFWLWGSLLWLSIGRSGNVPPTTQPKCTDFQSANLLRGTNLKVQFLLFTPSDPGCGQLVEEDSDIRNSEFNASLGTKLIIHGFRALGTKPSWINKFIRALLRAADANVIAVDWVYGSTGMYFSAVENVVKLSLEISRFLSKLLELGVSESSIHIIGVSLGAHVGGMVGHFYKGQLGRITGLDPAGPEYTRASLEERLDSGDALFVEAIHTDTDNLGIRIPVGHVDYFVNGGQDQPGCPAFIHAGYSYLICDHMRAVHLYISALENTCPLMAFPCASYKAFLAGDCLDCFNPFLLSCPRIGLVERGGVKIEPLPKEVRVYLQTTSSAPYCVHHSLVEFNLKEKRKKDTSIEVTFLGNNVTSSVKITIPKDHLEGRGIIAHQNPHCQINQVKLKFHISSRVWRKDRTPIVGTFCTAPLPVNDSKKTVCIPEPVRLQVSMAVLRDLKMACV

Serratia marcescens = experiment: Minimum inhibitory concentration measured against Serratia marcescens; type: functional; summary of the method: as §2
[9] = Enterobacter cloacae, read-out: MIC
[10] = Pseudomonas aeruginosa, read-out: MIC
[11] = Serratia marcescens, read-out: MIC

## CN[C@@H]1[C@@H](O)[C@@H](O[C@@H]2[C@@H](O)[C@H](O[C@H]3O[C@H](CN)[C@@H](O)[C@H](O)[C@H]3O)[C@@H](N)C[C@H]2NC(=O)[C@@H](O)CN)OC[C@]1(C)O [ISEPAMICIN]
Acinetobacter baumannii
  MIC: 32 µg/mL (≈ 56.2 µM)
Staphylococcus aureus [1]
  MIC: 4 µg/mL (≈ 7.02 µM)
Escherichia coli [2]
  MIC: 2 µg/mL (≈ 3.51 µM)
Citrobacter freundii
  MIC: 4 µg/mL (≈ 7.02 µM)
Staphylococcus aureus [3]
  MIC: 2 µg/mL (≈ 3.51 µM)
Enterobacter cloacae
  MIC: 8 µg/mL (≈ 14 µM)
Enterobacter cloacae; [9]
  MIC: 4 µg/mL (≈ 7.02 µM)
Escherichia coli [4]
  MIC: 32 µg/mL (≈ 56.2 µM)
Pseudomonas aeruginosa [5]
  MIC: 16 µg/mL (≈ 28.1 µM)
Acinetobacter lwoffii
  MIC: 16 µg/mL (≈ 28.1 µM)
Enterococcus faecalis
  MIC: 64 µg/mL (≈ 112 µM)
Escherichia coli [6]
  MIC: 8 µg/mL (≈ 14 µM)
Pseudomonas aeruginosa [7]
  MIC: 64 µg/mL (≈ 112 µM)
Pseudomonas aeruginosa [7]; [10]
  MIC: 64 µg/mL (≈ 112 µM)

## NC[C@H]1O[C@H](O[C@H]2[C@H](O)[C@@H](O[C@H]3O[C@H](CO)[C@@H](O)[C@H](N)[C@H]3O)[C@H](N)C[C@@H]2N)[C@H](O)[C@@H](O)[C@@H]1O [KANAMYCIN]
Acinetobacter baumannii
  MIC: 4 µg/mL (≈ 8.26 µM)
Staphylococcus aureus [1]
  MIC: 1 µg/mL (≈ 2.06 µM)
Escherichia coli [2]
  MIC: 2 µg/mL (≈ 4.13 µM)
Citrobacter freundii
  MIC: 4 µg/mL (≈ 8.26 µM)
Staphylococcus aureus [3]
  MIC: > 128 µg/mL
Escherichia coli [4]
  MIC: > 128 µg/mL
Pseudomonas aeruginosa [5]
  MIC: > 128 µg/mL
Acinetobacter lwoffii
  MIC: 16 µg/mL (≈ 33 µM)
Enterococcus faecalis
  MIC: 32 µg/mL (≈ 66 µM)
Escherichia coli [6]
  MIC: 8 µg/mL (≈ 16.5 µM)
Pseudomonas aeruginosa [7]; [10]
  MIC: > 128 µg/mL

## GENTAMICIN [listing 1 of 2 here]
[8]
  IC50: 45 µg/mL

## GENTAMICIN [listing 2 of 2 here]
Acinetobacter baumannii
  MIC: 32 µg/mL
Escherichia coli [2]
  MIC: 1 µg/mL
Citrobacter freundii
  MIC: 1 µg/mL
Staphylococcus aureus [3]
  MIC: > 128 µg/mL
Enterobacter cloacae
  MIC: 32 µg/mL
Escherichia coli [4]
  MIC: 16 µg/mL
Pseudomonas aeruginosa [5]
  MIC: 8 µg/mL
Serratia marcescens
  MIC: 4 µg/mL (2×) and 8 µg/mL (2×)
Enterococcus faecalis
  MIC: 16 µg/mL
Escherichia coli [6]
  MIC: 4 µg/mL
Pseudomonas aeruginosa [7]
  MIC: 64 µg/mL and > 128 µg/mL

## CC(N)C(=O)NC1CC(N)C(OC2OC(CN)C(O)C(O)C2O)C(O)C1OC1OC(CO)C(O)C(N)C1O (stereo not given)
Acinetobacter baumannii
  MIC: 128 µg/mL (≈ 230 µM)
Staphylococcus aureus [1]
  MIC: 16 µg/mL (≈ 28.8 µM)
Escherichia coli [2]
  MIC: 64 µg/mL (≈ 115 µM)
Citrobacter freundii
  MIC: 64 µg/mL (≈ 115 µM)
Staphylococcus aureus [3]
  MIC: > 128 µg/mL
Enterobacter cloacae
  MIC: >128 µg/mL
Enterobacter cloacae; [9]
  MIC: 64 µg/mL (≈ 115 µM)
Escherichia coli [4]
  MIC: > 128 µg/mL
Pseudomonas aeruginosa [5]
  MIC: > 128 µg/mL
Acinetobacter lwoffii
  MIC: > 128 µg/mL
Serratia marcescens
  MIC: >128 mg/L
Serratia marcescens; [11]
  MIC: 128 mg/L (≈ 230 µM)
Enterococcus faecalis
  MIC: > 128 µg/mL
Escherichia coli [6]
  MIC: 128 µg/mL (≈ 230 µM)
Pseudomonas aeruginosa [7]; [10]
  MIC: > 128 µg/mL

## CCN[C@@H]1C[C@H](N)[C@@H](O[C@H]2OC(CN)=CC[C@H]2N)[C@H](O)[C@H]1O[C@H]1OC[C@](C)(O)[C@H](NC)[C@H]1O [NETILMICIN]
Acinetobacter baumannii
  MIC: 32 µg/mL (≈ 67.3 µM)
Staphylococcus aureus [1]
  MIC: 0.25 µg/mL (≈ 0.526 µM)
Escherichia coli [2]
  MIC: 0.5 µg/mL (≈ 1.05 µM)
Citrobacter freundii
  MIC: 0.25 µg/mL (≈ 0.526 µM)
Staphylococcus aureus [3]
  MIC: 8 µg/mL (≈ 16.8 µM)
Escherichia coli [4]
  MIC: > 128 µg/mL
Pseudomonas aeruginosa [5]
  MIC: 8 µg/mL (≈ 16.8 µM)
Acinetobacter lwoffii
  MIC: 32 µg/mL (≈ 67.3 µM)
Enterococcus faecalis
  MIC: 4 µg/mL (≈ 8.41 µM)
Escherichia coli [6]
  MIC: 1 µg/mL (≈ 2.1 µM)
Pseudomonas aeruginosa [7]
  MIC: >128 µg/mL
Pseudomonas aeruginosa [7]; [10]
  MIC: 64 µg/mL (≈ 135 µM)

## NCC[C@H](O)C(=O)N[C@@H]1C[C@H](N)[C@@H](O[C@H]2O[C@H](CN)[C@@H](O)[C@H](O)[C@H]2O)[C@H](O)[C@H]1O[C@H]1O[C@H](CO)[C@@H](O)[C@H](N)[C@H]1O [AMIKACIN]
Acinetobacter baumannii
  MIC: 16 µg/mL (≈ 27.3 µM)
Staphylococcus aureus [1]
  MIC: 4 µg/mL (≈ 6.83 µM)
Escherichia coli [2]
  MIC: 2 µg/mL (≈ 3.42 µM)
Citrobacter freundii
  MIC: 4 µg/mL (≈ 6.83 µM)
Staphylococcus aureus [3]
  MIC: 32 µg/mL (≈ 54.6 µM)
Escherichia coli [4]
  MIC: 128 µg/mL (≈ 219 µM)
Pseudomonas aeruginosa [5]
  MIC: 32 µg/mL (≈ 54.6 µM)
Acinetobacter lwoffii
  MIC: 32 µg/mL (≈ 54.6 µM)
Enterococcus faecalis
  MIC: 64 µg/mL (≈ 109 µM)
Escherichia coli [6]
  MIC: 8 µg/mL (≈ 13.7 µM)
Pseudomonas aeruginosa [7]
  MIC: 64 µg/mL (≈ 109 µM)
Pseudomonas aeruginosa [7]; [10]
  MIC: 64 µg/mL (≈ 109 µM)

## CCNC1CC(N)C(OC2OC(CNC(=O)C(C)N)=CCC2N)C(O)C1OC1OCC(C)(O)C(NC)C1O (stereo not given)
Acinetobacter baumannii
  MIC: > 128 µg/mL
Staphylococcus aureus [1]
  MIC: 32 µg/mL (≈ 58.5 µM)
Escherichia coli [2]
  MIC: 32 µg/mL (≈ 58.5 µM)
Citrobacter freundii
  MIC: 32 µg/mL (≈ 58.5 µM)
Staphylococcus aureus [3]
  MIC: > 128 µg/mL
Enterobacter cloacae; [9]
  MIC: > 128 µg/mL
Escherichia coli [4]
  MIC: > 128 µg/mL
Pseudomonas aeruginosa [5]
  MIC: > 128 µg/mL
Acinetobacter lwoffii
  MIC: 128 µg/mL (≈ 234 µM)
Serratia marcescens
  MIC: >128 mg/L
Serratia marcescens; [11]
  MIC: 128 mg/L (≈ 234 µM)
Enterococcus faecalis
  MIC: 128 µg/mL (≈ 234 µM)
Escherichia coli [6]
  MIC: 128 µg/mL (≈ 234 µM)
Pseudomonas aeruginosa [7]; [10]
  MIC: > 128 µg/mL
